Laboratory results: ChEMBL document CHEMBL1155306, “Inhibitors of HIV-1 attachment. Part 3: A preliminary survey of the effect of structural variation of the benzamide moiety on antiviral activity” (Bioorg Med Chem Lett, 2009)

Experiments:
[1] = Cytotoxicity against human HeLa67 cell after 3 days by XTT assay; type: cell-based; conditions: HeLa67 cells
Outline: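 HeLa67 cells treated in parallel with the antiviral assay. Viability read by XTT three days after compound addition. Values are means of two or more experiments unless noted otherwise.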

[2] = tested on: Human immunodeficiency virus 1; experiment: Antiviral activity against HIV1 infected human HeLa67 cells coexpressing JRFL-LUCENV after 3 days by luciferase reporter assay; type: functional, organism-based; conditions: Human immunodeficiency virus 1, HeLa67, 72 h
Outline: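 JRFL-Luc ΔEnv pseudotyped virus, titered by serial dilution on HeLa67 cells (CD4+/CCR5+). Fourfold serial dilutions of compound added to infected cells at the time of infection. Luciferase activity read after three days and compared with no-compound controls to derive EC50. Values are means of two or more experiments.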

| Structure (SMILES) | EC50 [2] | CC50 at 72 h [1] |
| --- | --- | --- |
| O=C(C(=O)N1CCN(C(=O)c2ccccc2)CC1)c1c[nH]c2cccc(F)c12 | – | > 300 µM |
| O=C(C(=O)N1CCN(C(=O)c2ccco2)CC1)c1c[nH]c2cccc(F)c12 | 0.0054 µM | > 300 µM |
| O=C(C(=O)N1CCN(C(=O)Cc2ccccc2)CC1)c1c[nH]c2ccccc12 | > 100 µM | > 300 µM |
| O=C(C(=O)N1CCN(C(=O)c2occc2Br)CC1)c1c[nH]c2cccc(F)c12 | 0.0014 µM | 236 µM |
| O=C(C(=O)N1CCN(C(=O)c2c[nH]cn2)CC1)c1c[nH]c2cccc(F)c12 | 1.23 µM | > 300 µM |
| O=C(C(=O)N1CCN(C(=O)c2sccc2Br)CC1)c1c[nH]c2cccc(F)c12 | 0.0032 µM | 69.7 µM |
| O=C(C(=O)N1CCN(C(=O)c2cc(F)c(F)cc2F)CC1)c1c[nH]c2ccccc12 | 36.5 µM | > 300 µM |
| O=C(C(=O)N1CCN(C(=O)c2cc(F)c(F)c(F)c2)CC1)c1c[nH]c2ccccc12 | 55 µM | > 300 µM |
| O=C(C(=O)N1CCN(C(=O)C2CCCCC2)CC1)c1c[nH]c2ccccc12 | 3.5 µM | > 300 µM |
| O=C(C(=O)N1CCN(C(=O)c2cscn2)CC1)c1c[nH]c2cccc(F)c12 | 0.0087 µM | > 250 µM |
| Cc1ccncc1C(=O)N1CCN(C(=O)C(=O)c2c[nH]c3ccccc23)CC1 | 86.5 µM | > 300 µM |
| O=C(C(=O)N1CCN(C(=O)c2ccccn2)CC1)c1c[nH]c2cccc(F)c12 | 0.0045 µM | > 300 µM |
| O=C(C(=O)N1CCN(C(=O)c2ccsc2)CC1)c1c[nH]c2cccc(F)c12 | 0.0004 µM | > 300 µM |
| O=C(C(=O)N1CCN(C(=O)c2cccnc2)CC1)c1c[nH]c2cccc(F)c12 | 0.154 µM | > 300 µM |
| O=C(C(=O)N1CCN(C(=O)c2ccno2)CC1)c1c[nH]c2cccc(F)c12 | 0.156 µM | > 300 µM |
| O=C(C(=O)N1CCN(C(=O)c2cccs2)CC1)c1c[nH]c2cccc(F)c12 | 0.0007 µM | > 300 µM |

| Structure (SMILES) | EC50 [2] | CC50 at 72 h [1] |
| --- | --- | --- |
| O=C(C(=O)N1CCN(C(=O)c2c(F)cc(F)cc2F)CC1)c1c[nH]c2ccccc12 | > 54 µM | > 300 µM |
| O=C(C(=O)N1CCN(C(=O)Cc2ccccc2)CC1)c1c[nH]c2cccc(F)c12 | > 50 µM | > 300 µM |
| O=C(C(=O)N1CCN(C(=O)CC2CCCCC2)CC1)c1c[nH]c2ccccc12 | > 100 µM | 158 µM |
| CN(C)c1ccccc1C(=O)N1CCN(C(=O)C(=O)c2c[nH]c3ccccc23)CC1 | > 0.5 µM | 89 µM |
| Cc1ccsc1C(=O)N1CCN(C(=O)C(=O)c2c[nH]c3cccc(F)c23)CC1 | 0.0173 µM | 260 µM |
| O=C(C(=O)N1CCN(C(=O)c2cccc3ccccc23)CC1)c1c[nH]c2ccccc12 | > 100 µM | > 300 µM |
| O=C(C(=O)N1CCN(C(=O)c2ccncc2)CC1)c1c[nH]c2cccc(F)c12 | 0.0237 µM | > 205 µM |
| N#Cc1ccoc1C(=O)N1CCN(C(=O)C(=O)c2c[nH]c3cccc(F)c23)CC1 | 0.007 µM | 187 µM |
| O=C(C(=O)N1CCN(C(=O)c2sccc2Cl)CC1)c1c[nH]c2cccc(F)c12 | 0.0119 µM | 50.5 µM |
| CC(C)(C)c1ccc(C(=O)N2CCN(C(=O)C(=O)c3c[nH]c4ccccc34)CC2)cc1 | 9 µM | 31 µM |
| O=C(C(=O)N1CCN(C(=O)c2ccoc2)CC1)c1c[nH]c2cccc(F)c12 | 0.0204 µM | > 300 µM |
| O=C(C(=O)N1CCN(C(=O)c2occc2Cl)CC1)c1c[nH]c2cccc(F)c12 | 0.0031 µM | 250 µM |
| O=C(C(=O)N1CCN(C(=O)c2cc[nH]n2)CC1)c1c[nH]c2cccc(F)c12 | 0.0718 µM | > 300 µM |
| Cc1nc(C(=O)N2CCN(C(=O)C(=O)c3c[nH]c4cccc(F)c34)CC2)cs1 | 0.0228 µM | > 300 µM |
| O=C(C(=O)N1CCN(C(=O)c2cc(F)c(F)c(F)c2F)CC1)c1c[nH]c2ccccc12 | > 100 µM | > 300 µM |
| O=C(C(=O)N1CCN(C(=O)c2ccc(F)cc2F)CC1)c1c[nH]c2ccccc12 | 6 µM | > 300 µM |

Second part, led by results:

| EC50 [2] | Structure (SMILES) | CC50 at 72 h [1] |
| --- | --- | --- |
| 6.7 µM | O=C(C(=O)N1CCN(C(=O)c2c(F)cccc2F)CC1)c1c[nH]c2ccccc12 | > 300 µM |
| 14.5 µM | O=C(C(=O)N1CCN(C(=O)c2ccc(Cl)c(Cl)c2)CC1)c1c[nH]c2ccccc12 | 123 µM |
| 3.5 µM | O=C(C(=O)N1CCN(C(=O)c2cccc(Cl)c2F)CC1)c1c[nH]c2ccccc12 | > 300 µM |
| 30 µM | O=C(C(=O)N1CCN(C(=O)c2ccc(Br)cc2)CC1)c1c[nH]c2ccccc12 | > 240 µM |
| 10.5 µM | O=C(C(=O)N1CCN(C(=O)c2ccccc2Br)CC1)c1c[nH]c2ccccc12 | > 300 µM |
| 2.49 µM | O=C(C(=O)N1CCN(C(=O)c2ccc(O)cc2)CC1)c1c[nH]c2ccccc12 | 136 µM |
| 35 µM | O=C(C(=O)N1CCN(C(=O)c2ccccc2Cl)CC1)c1c[nH]c2ccccc12 | > 300 µM |
| 8.91 µM | O=C(C(=O)N1CCN(C(=O)c2ccc(F)cc2)CC1)c1c[nH]c2ccccc12 | 280 µM |
| > 10 µM | COc1ccccc1C(=O)N1CCN(C(=O)C(=O)c2c[nH]c3ccccc23)CC1 | > 300 µM |
| 8.38 µM | Cc1ccc(C(=O)N2CCN(C(=O)C(=O)c3c[nH]c4ccccc34)CC2)cc1 | > 99 µM |
| 3.65 µM | O=C(C(=O)N1CCN(C(=O)c2ccccc2O)CC1)c1c[nH]c2ccccc12 | 194 µM |
| 8.3 µM | O=C(C(=O)N1CCN(C(=O)c2ccc(F)c(F)c2)CC1)c1c[nH]c2ccccc12 | > 300 µM |
| 1.55 µM | O=C(C(=O)N1CCN(C(=O)c2ccccn2)CC1)c1c[nH]c2ccccc12 | > 300 µM |
| 6.7 µM | O=C(C(=O)N1CCN(C(=O)c2cccc(Br)c2)CC1)c1c[nH]c2ccccc12 | 76 µM |
| > 56 µM | COc1cccc(C(=O)N2CCN(C(=O)C(=O)c3c[nH]c4ccccc34)CC2)c1 | > 300 µM |
| 18 µM | O=C(C(=O)N1CCN(C(=O)c2cccc(Cl)c2Cl)CC1)c1c[nH]c2ccccc12 | 235 µM |
| 37 µM | O=C(C(=O)N1CCN(C(=O)c2ccc(Cl)cc2Cl)CC1)c1c[nH]c2ccccc12 | 111 µM |
| 30.2 µM | COc1ccc(C(=O)N2CCN(C(=O)C(=O)c3c[nH]c4ccccc34)CC2)cc1 | 129 µM |
| 2.76 µM | O=C(C(=O)N1CCN(C(=O)c2cccc(F)c2)CC1)c1c[nH]c2ccccc12 | 200 µM |
| 17.5 µM | O=C(C(=O)N1CCN(C(=O)c2cccc(Cl)c2)CC1)c1c[nH]c2ccccc12 | 117 µM |
| 0.391 µM | O=C(C(=O)N1CCN(C(=O)c2ccccc2F)CC1)c1c[nH]c2ccccc12 | 101 µM |
| > 100 µM | CN(C)c1ccc(C(=O)N2CCN(C(=O)C(=O)c3c[nH]c4ccccc34)CC2)cc1 | > 300 µM |
| 65.8 µM | O=C(C(=O)N1CCN(C(=O)c2ccc(Cl)cc2)CC1)c1c[nH]c2ccccc12 | 92 µM |
| > 0.5 µM | CN(C)c1cccc(C(=O)N2CCN(C(=O)C(=O)c3c[nH]c4ccccc34)CC2)c1 | 230 µM |
| 82 µM | CCCc1ccc(C(=O)N2CCN(C(=O)C(=O)c3c[nH]c4ccccc34)CC2)cc1 | 48 µM |
| 4.2 µM | O=C(C(=O)N1CCN(C(=O)c2cccnc2)CC1)c1c[nH]c2ccccc12 | > 300 µM |
